Reference: ChEMBL document CHEMBL1130380, “Studies on selection blockers. 5. Design, synthesis, and biological profile of sialyl Lewis x mimetics based on modified serine-glutamic acid dipeptides” (J Med Chem, 1997)

How the values were obtained:
P-selectin [1] = target: T1, P-selectin (Mus musculus, UniProt Q01102); assay: Blocking activity using selectin-IgG chimeras in a Selectin P competitive binding assay.
T1 sequence (Q01102 whole entry): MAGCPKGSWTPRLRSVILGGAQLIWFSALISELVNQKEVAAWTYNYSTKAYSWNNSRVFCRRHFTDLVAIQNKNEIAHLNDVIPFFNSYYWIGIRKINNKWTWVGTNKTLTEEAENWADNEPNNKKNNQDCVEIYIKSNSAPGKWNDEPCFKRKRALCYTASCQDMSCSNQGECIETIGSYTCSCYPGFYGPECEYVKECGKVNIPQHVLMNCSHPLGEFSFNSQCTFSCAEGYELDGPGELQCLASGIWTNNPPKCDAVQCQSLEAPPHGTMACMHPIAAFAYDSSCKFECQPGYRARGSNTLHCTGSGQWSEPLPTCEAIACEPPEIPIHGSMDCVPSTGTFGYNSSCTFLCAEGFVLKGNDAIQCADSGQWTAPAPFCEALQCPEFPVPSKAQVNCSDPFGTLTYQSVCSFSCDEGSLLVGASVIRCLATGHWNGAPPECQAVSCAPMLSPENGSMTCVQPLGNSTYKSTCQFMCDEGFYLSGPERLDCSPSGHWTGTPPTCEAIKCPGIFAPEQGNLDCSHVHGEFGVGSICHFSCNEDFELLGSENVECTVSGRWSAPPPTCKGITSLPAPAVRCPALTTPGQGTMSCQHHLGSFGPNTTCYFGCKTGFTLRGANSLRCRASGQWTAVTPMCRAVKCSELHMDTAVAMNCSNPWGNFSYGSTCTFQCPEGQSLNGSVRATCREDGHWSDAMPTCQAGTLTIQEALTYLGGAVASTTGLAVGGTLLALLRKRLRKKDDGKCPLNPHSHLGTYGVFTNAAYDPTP
How it was run: (§1)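 Selectin-Ig fusion protein is premixed for 30 min at room temperature with biotin-anti-human IgG (Fc) and streptavidin-alkaline phosphatase (each 1:500 in 1% BSA-PBS). The complex is preincubated 30 min with test compound (final 100, 25, 6.25, 1.56 µM; 10 mM water stock). It is then bound 45 min at 37 °C to wells coated with sLex-pentaceramide and blocked with 5% BSA. Read-out is p-nitrophenylphosphate absorbance, expressed as % binding versus controls.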

E-selectin = target: T2, E-selectin (Mus musculus, UniProt Q00690); assay: In vitro inhibitory activity against Selectin E-sialyl Lewis X (sLex) binding
T2 sequence (Q00690 whole entry): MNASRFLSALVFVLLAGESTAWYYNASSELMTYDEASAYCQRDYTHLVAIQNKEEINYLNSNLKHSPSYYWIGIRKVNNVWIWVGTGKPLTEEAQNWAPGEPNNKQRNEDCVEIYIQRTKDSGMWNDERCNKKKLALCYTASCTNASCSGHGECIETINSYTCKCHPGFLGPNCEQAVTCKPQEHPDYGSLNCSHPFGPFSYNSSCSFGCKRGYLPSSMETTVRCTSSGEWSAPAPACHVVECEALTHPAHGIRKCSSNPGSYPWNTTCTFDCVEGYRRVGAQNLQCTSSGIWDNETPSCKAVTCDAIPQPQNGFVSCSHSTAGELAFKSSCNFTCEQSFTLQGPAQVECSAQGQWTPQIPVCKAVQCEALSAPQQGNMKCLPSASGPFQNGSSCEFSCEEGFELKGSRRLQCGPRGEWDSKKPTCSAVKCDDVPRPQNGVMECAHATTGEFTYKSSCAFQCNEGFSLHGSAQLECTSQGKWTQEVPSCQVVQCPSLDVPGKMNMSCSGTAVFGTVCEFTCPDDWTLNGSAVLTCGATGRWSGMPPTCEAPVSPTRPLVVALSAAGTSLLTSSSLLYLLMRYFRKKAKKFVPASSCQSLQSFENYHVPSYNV
How it was run: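 sLex-pentaceramide (100 pmol/well) dried onto wells, blocked with 5% BSA-PBS 1 h RT. E-selectin-Ig fusion premixed 30 min RT with biotin-anti-human IgG(Fc)/streptavidin-alkaline phosphatase. Compounds (water stock 10 mM; final 100, 25, 6.25, 1.56 µM) preincubated with complex 30 min RT, then added to wells 45 min at 37 °C. Read-out: p-nitrophenylphosphate in diethanolamine pH 9.8; % binding versus no-compound control, background without selectin-Ig.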

L-selectin [2] = target: T3, L-selectin (Mus musculus, UniProt P18337); assay: Blocking activity using selectin-IgG chimeras in a Selectin L competitive binding assay.; how it was run: as §1
T3 sequence (P18337 whole entry): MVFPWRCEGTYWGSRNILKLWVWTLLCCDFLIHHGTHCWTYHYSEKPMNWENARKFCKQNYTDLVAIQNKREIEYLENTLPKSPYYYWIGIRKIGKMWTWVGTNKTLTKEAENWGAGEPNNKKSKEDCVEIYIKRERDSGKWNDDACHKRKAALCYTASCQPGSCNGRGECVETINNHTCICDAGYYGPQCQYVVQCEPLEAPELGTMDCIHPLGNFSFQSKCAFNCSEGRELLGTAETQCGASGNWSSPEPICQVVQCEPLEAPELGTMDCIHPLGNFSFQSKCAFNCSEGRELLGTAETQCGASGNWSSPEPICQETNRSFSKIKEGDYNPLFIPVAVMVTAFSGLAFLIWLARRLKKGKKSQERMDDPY

P-selectin [3] = target: T1, P-selectin; assay: Blocking activity using seletin-IgG chimeras in a Selectin P competitive binding assay.; how it was run: as §1
L-selectin [4] = target: T3, L-selectin; assay: Blocking activity using seletin-IgG chimeras in a Selectin L competitive binding assay.; how it was run: as §1

Row | Compound | IC50 (P-selectin [1]) [µM] | IC50 (E-selectin) [µM] | IC50 (L-selectin [2]) [µM] | IC50 (P-selectin [3]) [µM] | IC50 (L-selectin [4]) [µM]
1 | CCCCCCCCCCCCCCC(CCCCCCCCCCCCCC)C(=O)N[C@H](CO[C@@H]1O[C@@H](C)[C@@H](O)[C@H](O)[C@@H]1O)C(=O)N[C@H](CCC(=O)O)C(=O)NC | 1.9 | > 1000 | 39 | – | –
2 | CCCCCCCCCCCCCCC(CCCCCCCCCCCCCC)C(=O)N[C@@H](CO[C@@H]1O[C@@H](C)[C@@H](O)[C@H](O)[C@@H]1O)C(=O)N[C@H](CCC(=O)O)C(=O)NC | – | 5.5 | – | 0.7 | 9.4
3 | CCCCCCCCCCCCCCC(CCCCCCCCCCCCCC)C(=O)N[C@@H](CO[C@@H]1O[C@@H](C)[C@@H](O)[C@H](O)[C@@H]1O)C(=O)N[C@@H](CCC(=O)O)C(=O)NC | – | > 1000 | – | 2.1 | 18
4 | CCCCCCCCCCCCCCC(CCCCCCCCCCCCCC)CO[C@@H]1O[C@H](CO)[C@@H](O[C@@H]2O[C@H](CO)[C@H](O)[C@H](OS(=O)(=O)O)[C@H]2O)[C@H](O[C@@H]2O[C@@H](C)[C@@H](O)[C@@H](O)[C@@H]2O)[C@H]1O | – | 280 | – | 100 | 30
5 | CC(=O)N[C@H]1[C@H]([C@H](O)[C@H](O)CO)O[C@@](O[C@H]2[C@@H](O)[C@@H](CO)O[C@@H](O[C@@H]([C@H](O[C@@H]3O[C@@H](C)[C@@H](O)[C@@H](O)[C@@H]3O)[C@H](C=O)NC(C)=O)[C@H](O)CO)[C@@H]2O)(C(=O)O)C[C@@H]1O [SIALYL LEWIS X] | – | 600 | – | > 1000 | > 1000
6 | CCCCCCCCCCCCCCC(CCCCCCCCCCCCCC)C(=O)N[C@H](CO[C@@H]1O[C@@H](C)[C@@H](O)[C@H](O)[C@@H]1O)C(=O)N[C@@H](CCC(=O)O)C(=O)NC | – | 13 | – | 0.5 | 6
